We go through one molecule from ChEMBL document CHEMBL5143731, “N-Acylamino Saccharin as an Emerging Cysteine-Directed Covalent Warhead and Its Application in the Identification of Novel FBPase Inhibitors toward Glucose Reduction” (J Med Chem, 2022).

Broadly, the inhibition is the drop in the measured response relative to a control, in per cent. As a reminder, the half-life is the time in which the quantity being followed falls by half.

Data set [1] addresses T1, Tyrosine-protein kinase JAK3 (Homo sapiens) (UniProt P52333).
T1 sequence (whole entry): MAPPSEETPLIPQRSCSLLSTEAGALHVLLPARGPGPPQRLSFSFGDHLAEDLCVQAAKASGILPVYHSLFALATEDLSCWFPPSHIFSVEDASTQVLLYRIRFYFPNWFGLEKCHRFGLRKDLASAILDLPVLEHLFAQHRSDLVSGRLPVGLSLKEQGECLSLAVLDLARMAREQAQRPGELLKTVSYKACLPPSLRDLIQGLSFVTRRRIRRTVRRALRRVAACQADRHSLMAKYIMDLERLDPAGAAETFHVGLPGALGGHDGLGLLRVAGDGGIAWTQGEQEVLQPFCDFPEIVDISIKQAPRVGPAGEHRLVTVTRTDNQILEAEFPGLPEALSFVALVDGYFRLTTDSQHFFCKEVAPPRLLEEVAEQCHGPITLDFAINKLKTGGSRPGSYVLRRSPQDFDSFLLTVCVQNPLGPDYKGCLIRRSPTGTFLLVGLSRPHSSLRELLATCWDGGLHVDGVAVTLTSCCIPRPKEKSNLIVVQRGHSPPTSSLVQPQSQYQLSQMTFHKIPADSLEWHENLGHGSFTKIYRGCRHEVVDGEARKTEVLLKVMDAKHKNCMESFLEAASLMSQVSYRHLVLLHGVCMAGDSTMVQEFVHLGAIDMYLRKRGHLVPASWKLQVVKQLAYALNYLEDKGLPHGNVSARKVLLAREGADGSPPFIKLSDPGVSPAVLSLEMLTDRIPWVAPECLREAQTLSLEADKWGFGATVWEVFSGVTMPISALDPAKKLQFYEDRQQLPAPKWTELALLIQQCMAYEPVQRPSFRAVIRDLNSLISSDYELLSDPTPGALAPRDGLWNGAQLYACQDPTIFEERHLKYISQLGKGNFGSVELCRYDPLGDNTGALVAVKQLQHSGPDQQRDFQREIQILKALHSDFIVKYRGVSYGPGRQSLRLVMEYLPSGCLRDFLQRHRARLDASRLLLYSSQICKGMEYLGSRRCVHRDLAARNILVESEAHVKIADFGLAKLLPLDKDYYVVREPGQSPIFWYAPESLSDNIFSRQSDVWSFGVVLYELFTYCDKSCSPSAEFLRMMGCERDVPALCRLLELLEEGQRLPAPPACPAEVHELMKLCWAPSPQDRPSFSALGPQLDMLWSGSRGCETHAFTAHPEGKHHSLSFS
The experiment in a line: Inhibition of JAK3 (unknown origin) at 300 uM measured after 40 mins in presence of ATP by luminescence assay relative to control. The gist of the method:
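Kinase reaction (50 μL): 40 mM Tris pH 7.4, 10 mM MgCl2, 0.1 mg/mL BSA, 1 mM DTT, 10 μM ATP, kinase and substrate, with 1% final DMSO. Run 40 min at 30 °C. Residual ATP read by Kinase-Glo Plus luminescence, inversely related to kinase activity.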

Data set [2] is described as follows: Half life of the compound in DMSO. Format: physicochemical. The gist of the method:
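Electrophile (20 μmol) incubated at 37 °C either in pH 7.4 buffer, or in DMSO-d6/D2O (5:1), with or without glutathione. Decay followed by 1H NMR kinetics. First-order rate constant kpseudo-1st taken from ln[electrophile] versus time; t1/2 = 0.693/(60×k), in min.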

Some results are limits rather than exact numbers.

Regarding `O=C(NCc1ccccc1)N1C(=O)c2ccccc2S1(=O)=O`, the inhibition in data set [1] is less than 50%. The molecule further returned a half-life in data set [2] of more than 167 h.
